What all share (format): in vivo
Data set [1] concerns radiant heat induced rat tail flick. Put plainly: Radiant heat induced rat tail flick method. To be noted: dose mg/Kg b.w.: Std (Aspirin) 200, 4a-4d 100, 4e 200, 4f 75. The method, boiled down:
(§1)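 Animals given test compound or standard were compared with a control group of animals. Significance of the differences between treatment and control was assessed by Student's t test.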
A general note: Hot-plate and tail-flick tests time the reaction to a heat stimulus.

For data set [2], the system named is carrageenan induced rat paw edema. Put plainly: Carrageenan induced rat paw edema method. Particulars: dose mg/Kg b.w.: Std (Aspirin) 200, 4a-4d 100, 4e 200, 4f 75. The procedure, abridged:
as §1

Another data set has as its system adrenal gland weight. Put plainly: Adrenal weight change method. To be noted: suppression of adrenal gland weight; dose mg/Kg b.w.: Std (Aspirin) 200, 4a-4d 100, 4e 200, 4f 75. The method, boiled down: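 Adrenal weight change was one of the anti-inflammatory methods. Treated groups were compared with a control group of animals by Student's t test and marked significant or non-significant.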

The test system of the next data set is ulcers. Put plainly: Ulcerogenic activity, arbitrary scoring of ulcer severity. Particulars: dose mg/Kg b.w.: Std (Aspirin) 200, 4a-4d 100, 4e 200, 4f 75.

`CC(=O)Oc1ccccc1C(=O)O` [Aspirin]: the “Analgesic activity percent protection Rat tail flicK method” value in data set [1] came out at 49.39%. The “Antiinflammatory activity Percentage inhibition Carrageenan method 1 h” value in data set [2] (after 1 h) turned out to be 54.84%. In data set [2] (after 3 h), the “Antiinflammatory activity Percentage inhibition Carrageenan method 3 h” value came out at 55.05%. The “Antiinflammatory activity Percentage inhibition Carrageenan method 5 h” value in data set [2] (after 5 h) came out at 73.81%. For the same compound, in the data set with adrenal gland weight, the “Antiinflammatory activity Percentage inhibition Adrenal weight method” value worked out at 50.13%. Besides, the Ulcer index in the data set with ulcers is given as 43.33.
